Assay results pooled from the literature.
ABL1 Q252H phosphorylated: Tyrosine-protein kinase ABL1, phosphorylated (ABL1, Homo sapiens, UniProt P00519, Q252H)
ABL1 T315I phosphorylated: Tyrosine-protein kinase ABL1, phosphorylated (ABL1, Homo sapiens, UniProt P00519, T315I)
ABL1 H396P non-phosphorylated: Tyrosine-protein kinase ABL1, non-phosphorylated (ABL1, Homo sapiens, UniProt P00519, H396P)
ABL1 F317I non-phosphorylated: Tyrosine-protein kinase ABL1, non-phosphorylated (ABL1, Homo sapiens, UniProt P00519, F317I)
ABL1 E255K: Tyrosine-protein kinase ABL1 (ABL1, Homo sapiens, UniProt P00519, E255K)
ABL1 T315I non-phosphorylated: Tyrosine-protein kinase ABL1, non-phosphorylated (ABL1, Homo sapiens, UniProt P00519, T315I)
ABL1 H396P phosphorylated: Tyrosine-protein kinase ABL1, phosphorylated (ABL1, Homo sapiens, UniProt P00519, H396P)
ABL1 M351T: Tyrosine-protein kinase ABL1 (ABL1, Homo sapiens, UniProt P00519, M351T)
ABL1 F317L non-phosphorylated: Tyrosine-protein kinase ABL1, non-phosphorylated (ABL1, Homo sapiens, UniProt P00519, F317L)
ABL1 phosphorylated: Tyrosine-protein kinase ABL1, phosphorylated (ABL1, Homo sapiens, UniProt P00519)

Compound	target	read-out	method	tested at	remaining binding [%]
O=C(c1ccc(Nc2nccc(-c3cc4ccccc4s3)n2)cc1)N1CCC(N2CCCC2)CC1	ABL1 Q252H phosphorylated	binding	competition with immobilised ligand	1 µM	6.4
O=C(NCC1CCOCC1)c1n[nH]cc1NC(=O)c1c(F)cccc1F	ABL1 T315I phosphorylated	binding	competition with immobilised ligand	1 µM	91
Nc1ncc2c(n1)-c1c([nH]c3ccc(C#CC4CC4)cc13)CCCC2	ABL1 H396P non-phosphorylated	binding	competition with immobilised ligand	1 µM	93
C[C@@H](c1ccc(-n2cnc3c(N)ncnc32)cc1)N1CCc2nn(C)c(Cc3ccccc3)c2C1=O	ABL1 F317I non-phosphorylated	binding	competition with immobilised ligand	0.1 µM	40
O=C(N[C@H]1CCCCC/C=C\C2C[C@@]2(C(=O)O)NC(=O)[C@@H]2C[C@@H](Oc3ccncc3)CN2C1=O)OC1CCCC1 (some centres unmarked)	Tyrosine-protein kinase ABL1, phosphorylated (ABL1, Homo sapiens, UniProt P00519, M351T)	binding	competition with immobilised ligand	1 µM	89
Cc1cnn2ncc(-c3ccnc(N(C)C)n3)c2c1	ABL1 E255K	binding	–	1 µM	100
O=C(NCCCN1CCOCC1)c1ccc(Nc2ncc(Cl)c(-c3ccc(Cl)s3)n2)cc1	ABL1 T315I non-phosphorylated	binding	competition with immobilised ligand	1 µM	4.5
O=C(Nc1c[nH]nc1C(=O)NC1CCNCC1)c1cc(F)cc(F)c1	ABL1 H396P phosphorylated	binding	competition with immobilised ligand	1 µM	100
CN(CCCC(F)(F)F)c1nccc(-c2cnn3ncccc23)n1	ABL1 M351T	binding	–	1 µM	100
CC(=O)C1=C(C)N(c2cccc(C(F)(F)F)c2)C(=O)N[C@@H]1c1ccc(C#N)nc1	ABL1 T315I phosphorylated	cell-free assay	competition with immobilised ligand	1 µM	96.9
C=CC(=O)N1CCC(C(=O)NCC(=O)N2CCN(c3nc(-c4cnc(N)nc4C(F)F)nc(N4CCOCC4)n3)CC2)CC1	ABL1 F317L non-phosphorylated	binding	competition with immobilised ligand	1 µM	90
COc1cc(-c2cn(C3CCc4c(F)cccc4N(CC(F)(F)F)C3=O)nn2)ccc1-n1cnc(C)c1 (centres unmarked)	ABL1 phosphorylated	cell-free assay	competition with immobilised ligand	1 µM	100
CC1CCCN1c1nccc(-c2cnn3ncccc23)n1 (centres unmarked)	Tyrosine-protein kinase ABL1 (ABL1, Homo sapiens, UniProt P00519, T315I)	binding	–	1 µM	100
CNC(=O)[C@@H]1CC[C@@H](n2c(-c3ccc4cnccc4c3)nc3ccc(C(=O)NCc4cccc(C(N)=O)c4)cc32)C1	ABL1 H396P non-phosphorylated	binding	competition with immobilised ligand	1 µM	86
CCN1CCN(Cc2ccc(C(=O)Nc3ccc(C)c(Oc4ccc5c(c4)CC(=O)N5)c3)cc2C(F)(F)F)CC1	ABL1 H396P phosphorylated	binding	competition with immobilised ligand	1 µM	62
O=C1NC(c2ccccn2)Sc2ccccc21 (centres unmarked)	ABL1 phosphorylated	cell-free assay	competition with immobilised ligand	1 µM	72

Compound	target	read-out	method	tested at	remaining binding [%]
COc1ncc2cc3ccccc3nc2c1C#N	ABL1 F317I non-phosphorylated	cell-free assay	competition with immobilised ligand	5 µM	96
COc1cnc(Nc2cccc(S(N)(=O)=O)c2)nc1N1CCN(c2ccccc2)C(=O)C1	ABL1 H396P non-phosphorylated	binding	competition with immobilised ligand	1 µM	58
CN(C)c1nccc(-c2cnc3ncccn23)n1	Tyrosine-protein kinase ABL1 (ABL1, Homo sapiens, UniProt P00519, Y253F)	binding	–	1 µM	41
O=C(c1ccc(Nc2ncc(Cl)c(-c3cc4ccccc4s3)n2)cc1)N1CCC(N2CCCC2)CC1	ABL1 Q252H phosphorylated	binding	competition with immobilised ligand	1 µM	12
C[C@@H]1CCN(c2nccc(-c3cnn4ncccc34)n2)C1	Tyrosine-protein kinase ABL1 (ABL1, Homo sapiens, UniProt P00519, Q252H)	binding	–	1 µM	81
c1cncc(-c2cccc(Nc3nccc(NC4CCCCC4)n3)c2)c1	ABL1 F317L non-phosphorylated	binding	competition with immobilised ligand	10 µM	81
N[C@H]1CCN(c2nccc(-c3cnn4ncccc34)n2)C1	ABL1 M351T	binding	–	1 µM	100
CNC(=O)Nc1ccc2c(c1)CC[C@@]21OC(=O)N(CC(=O)N(Cc2ccc(F)cc2)[C@@H](C)C(F)(F)F)C1=O	ABL1 T315I non-phosphorylated	cell-free assay	competition with immobilised ligand	1 µM	78
COc1cnc(Nc2cccc(S(N)(=O)=O)c2)nc1N1CCN(c2ccccc2)CC1	ABL1 F317I non-phosphorylated	binding	competition with immobilised ligand	1 µM	94
CN(c1nccc(-c2cnn3ncccc23)n1)C1CC1	ABL1 E255K	binding	–	1 µM	100
Cc1cnc(Nc2ccc(C(=O)N3CCC(N4CCCC4)CC3)cc2)nc1-c1cc2ccccc2s1	ABL1 Q252H phosphorylated	binding	competition with immobilised ligand	1 µM	1.4
CN(C)C(=O)Cn1cc(-c2nc([C@@](C)(c3ccc(-c4cnc(N)nc4)cc3)C3CC3)no2)cn1	Tyrosine-protein kinase ABL1, non-phosphorylated (ABL1, Homo sapiens, UniProt P00519, Q252H)	cell-free assay	competition with immobilised ligand	1 µM	0
O=C(c1ccc(Nc2ncc(Cl)c(-c3ccc(Cl)s3)n2)cc1)N1CCC(N2CCCC2)CC1	Tyrosine-protein kinase ABL1, phosphorylated (ABL1, Homo sapiens, UniProt P00519, F317I)	binding	competition with immobilised ligand	1 µM	87
Cc1nc(N2CC[C@@H](O)C2)ncc1-c1cc(C(F)(F)F)cc2[nH]ncc12	ABL1 phosphorylated	binding	competition with immobilised ligand	1 µM	61
O=C(NCCCN1CCOCC1)c1ccc(Nc2nccc(-c3cc4ccccc4s3)n2)cc1	ABL1 F317I non-phosphorylated	binding	competition with immobilised ligand	1 µM	100
Cc1cc(-n2nc(Cc3cc(F)cc(C(F)(F)F)c3)nc2C)ccc1C(N)=O	Tyrosine-protein kinase ABL1, phosphorylated (ABL1, Homo sapiens, UniProt P00519, F317L)	cell-free assay	competition with immobilised ligand	1 µM	100
